Reference: ChEMBL document CHEMBL1135734, “Side-chain lactam-bridge conformational constraints differentiate the activities of salmon and human calcitonins and reveal a new design concept for potent calcitonin analogues” (J Med Chem, 2002)
Each block holds one molecule with its values, some of them ahead of it. Positions of bridges follow the written chain, without caps; N, C: chain ends. Non-standard residues stand in square brackets, D forms with d. Residues, ends and D or L forms follow the SMILES beside them. Nle = CCCC[C@H](N)C(=O)O; Orn = NCCC[C@H](N)C(=O)O

Tests used:
[1] = biological target: T1, Calcitonin receptor (Homo sapiens) (UniProt P30988)
T1 sequence (whole entry): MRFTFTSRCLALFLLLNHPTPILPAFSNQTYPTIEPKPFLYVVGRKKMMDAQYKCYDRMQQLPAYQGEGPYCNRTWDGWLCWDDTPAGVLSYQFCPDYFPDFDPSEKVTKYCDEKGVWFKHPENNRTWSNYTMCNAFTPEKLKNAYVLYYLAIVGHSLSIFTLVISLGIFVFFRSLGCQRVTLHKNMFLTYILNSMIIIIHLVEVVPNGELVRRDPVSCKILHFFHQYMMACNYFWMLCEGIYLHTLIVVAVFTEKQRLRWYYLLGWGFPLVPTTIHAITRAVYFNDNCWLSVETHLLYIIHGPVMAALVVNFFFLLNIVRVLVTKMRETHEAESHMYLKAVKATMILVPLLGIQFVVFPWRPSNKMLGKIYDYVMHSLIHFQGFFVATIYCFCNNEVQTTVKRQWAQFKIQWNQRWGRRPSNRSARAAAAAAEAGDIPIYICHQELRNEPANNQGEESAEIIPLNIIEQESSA

[2] = biological target: T2, Calcitonin receptor (Rattus norvegicus) (UniProt P32214); experiment: Affinity for calcitonin receptor of rat brain relative to [125I]-salmon calcitonin
T2 sequence (whole entry): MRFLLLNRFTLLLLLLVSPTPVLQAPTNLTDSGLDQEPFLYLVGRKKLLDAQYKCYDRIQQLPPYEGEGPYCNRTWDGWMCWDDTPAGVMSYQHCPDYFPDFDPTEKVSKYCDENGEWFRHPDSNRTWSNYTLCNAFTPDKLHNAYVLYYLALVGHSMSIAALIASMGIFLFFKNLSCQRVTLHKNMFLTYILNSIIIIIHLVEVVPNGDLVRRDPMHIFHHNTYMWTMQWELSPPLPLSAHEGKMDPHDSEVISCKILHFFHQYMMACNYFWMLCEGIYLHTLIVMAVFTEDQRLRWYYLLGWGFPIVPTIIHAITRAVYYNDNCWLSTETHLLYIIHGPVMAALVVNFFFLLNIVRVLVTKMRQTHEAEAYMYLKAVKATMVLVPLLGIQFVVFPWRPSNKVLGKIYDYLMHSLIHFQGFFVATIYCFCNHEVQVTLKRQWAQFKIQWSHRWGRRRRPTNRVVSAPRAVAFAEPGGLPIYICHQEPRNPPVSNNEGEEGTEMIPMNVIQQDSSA
Procedure, shortened: (§1)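 Male Sprague–Dawley rat (250–350 g) brain membranes (~0.63 mg protein/tube) were shaken on ice for 30 min with 10 pM final [125I-Tyr22]sCT and competitor in 50 mM Tris-HCl pH 7.4 with 34 μM bacitracin. Tubes were centrifuged and the pellets washed, SDS-solubilized and scintillation counted. Nonspecific binding was taken with 1 μM sCT. IC50 came from probit analysis, and relative affinity set sCT = 100%.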

Calcitonin receptor [3] = biological target: T3, Calcitonin receptor (Homo sapiens, UniProt P30988); experiment: Inhibition of [125I]-salmon calcitonin (sCT) binding to human calcitonin receptor I1 expressed in HEK293 cells; assay type: cell-based; conditions: hek293
T3 sequence (P30988 whole entry): T1 sequence (whole entry)

Calcitonin receptor [4] = biological target: T4, Calcitonin receptor (Rattus norvegicus, UniProt P32214); experiment: Displacement of [125I]-salmon calcitonin (sCT) from calcitonin receptor of rat brain
T4 sequence (P32214 whole entry): T2 sequence (whole entry)
Procedure, shortened: as §1

SMILES: CC(C)C[C@H](NC(=O)[C@H](CCCCN)NC(=O)CNC(=O)[C@H](CC(C)C)NC(=O)[C@@H](NC(=O)[C@H](CS)NC(=O)[C@@H](NC(=O)[C@H](CO)NC(=O)[C@H](CC(C)C)NC(=O)[C@H](CC(N)=O)NC(=O)[C@H](CO)NC(=O)[C@@H](N)CS)[C@@H](C)O)C(C)C)C(=O)N[C@@H](CO)C(=O)N[C@@H](CCC(N)=O)C(=O)N[C@@H](CCC(=O)O)C(=O)N[C@@H](CC(C)C)C(=O)N[C@H]1CC(=O)NCCC[C@@H](C(=O)N[C@@H](Cc2ccc(O)cc2)C(=O)N2CCC[C@@H]2C(=O)N[C@@H](CCCN=C(N)N)C(=O)N[C@H](C(=O)N[C@@H](CC(N)=O)C(=O)N[C@H](C(=O)NCC(=O)N[C@@H](CO)C(=O)NCC(=O)N[C@H](C(=O)N2CCC[C@@H]2C(N)=O)[C@@H](C)O)[C@@H](C)O)[C@@H](C)O)NC(=O)[C@H](CCC(N)=O)NC(=O)[C@H](CC(C)C)NC(=O)[C@H](CCCCN)NC1=O
ED50 [1]: 0.091 nM
Relative affinity [2]: 120

SMILES: CC(C)C[C@H](NC(=O)[C@H](CCCCN)NC(=O)CNC(=O)[C@H](CC(C)C)NC(=O)[C@@H](NC(=O)[C@H](CS)NC(=O)[C@@H](NC(=O)[C@H](CO)NC(=O)[C@H](CC(C)C)NC(=O)[C@H](CC(N)=O)NC(=O)[C@H](CO)NC(=O)[C@@H](N)CS)[C@@H](C)O)C(C)C)C(=O)N[C@@H](CO)C(=O)N[C@@H](CCC(N)=O)C(=O)N[C@@H](CCC(=O)O)C(=O)N[C@@H](CC(C)C)C(=O)N[C@H]1CC(=O)NCCCC[C@@H](C(=O)N[C@@H](Cc2ccc(O)cc2)C(=O)N2CCC[C@H]2C(=O)N[C@@H](CCCN=C(N)N)C(=O)N[C@H](C(=O)N[C@@H](CC(N)=O)C(=O)N[C@H](C(=O)NCC(=O)N[C@@H](CO)C(=O)NCC(=O)N[C@H](C(=O)N2CCC[C@H]2C(N)=O)[C@@H](C)O)[C@@H](C)O)[C@@H](C)O)NC(=O)[C@H](Cc2c[nH]cn2)NC(=O)[C@H](CC(C)C)NC(=O)[C@H](CCCCN)NC1=O (H-CSNLSTCVLGKLSQELDKLHKYPRTNTGSGTP-NH2; lactam 17-21)
Ki (Calcitonin receptor [3]): 0.05 nM
IC50 (Calcitonin receptor [4]): 0.18 nM

SMILES: CC(C)C[C@H](NC(=O)[C@H](CCCCN)NC(=O)CNC(=O)[C@H](CC(C)C)NC(=O)[C@@H](NC(=O)[C@H](CS)NC(=O)[C@@H](NC(=O)[C@H](CO)NC(=O)[C@H](CC(C)C)NC(=O)[C@H](CC(N)=O)NC(=O)[C@H](CO)NC(=O)[C@@H](N)CS)[C@@H](C)O)C(C)C)C(=O)N[C@@H](CO)C(=O)N[C@@H](CCC(N)=O)C(=O)N[C@@H](CCC(=O)O)C(=O)N[C@@H](CC(C)C)C(=O)N[C@H]1CC(=O)NCCC[C@@H](C(=O)N[C@@H](Cc2ccc(O)cc2)C(=O)N2CCC[C@H]2C(=O)N[C@@H](CCCN=C(N)N)C(=O)N[C@H](C(=O)N[C@@H](CC(N)=O)C(=O)N[C@H](C(=O)NCC(=O)N[C@@H](CO)C(=O)NCC(=O)N[C@H](C(=O)N2CCC[C@H]2C(N)=O)[C@@H](C)O)[C@@H](C)O)[C@@H](C)O)NC(=O)[C@H](CCC(N)=O)NC(=O)[C@H](CC(C)C)NC(=O)[C@H](CCCCN)NC1=O
Ki (Calcitonin receptor [3]): 0.023 nM
IC50 (Calcitonin receptor [4]): 0.326 nM

The remaining lines, values ahead:

ED50 [1]: 0.053 nM
Relative affinity [2]: 150
SMILES: CC(C)C[C@H](NC(=O)[C@H](CCCCN)NC(=O)CNC(=O)[C@H](CC(C)C)NC(=O)[C@@H](NC(=O)[C@H](CS)NC(=O)[C@@H](NC(=O)[C@H](CO)NC(=O)[C@H](CC(C)C)NC(=O)[C@H](CC(N)=O)NC(=O)[C@H](CO)NC(=O)[C@@H](N)CS)[C@@H](C)O)C(C)C)C(=O)N[C@@H](CO)C(=O)N[C@@H](CCC(N)=O)C(=O)N[C@@H](CCC(=O)O)C(=O)N[C@@H](CC(C)C)C(=O)N[C@H]1CC(=O)NCCC[C@@H](C(=O)N[C@@H](Cc2ccc(O)cc2)C(=O)N2CCC[C@@H]2C(=O)N[C@@H](CCCN=C(N)N)C(=O)N[C@H](C(=O)N[C@@H](CC(N)=O)C(=O)N[C@H](C(=O)NCC(=O)N[C@@H](CO)C(=O)NCC(=O)N[C@H](C(=O)N2CCC[C@@H]2C(N)=O)[C@@H](C)O)[C@@H](C)O)[C@@H](C)O)NC(=O)[C@H](Cc2cn(N)cn2)NC(=O)[C@H](CC(C)C)NC(=O)[C@H](CCCCN)NC1=O

Ki (Calcitonin receptor [3]): 2570 nM
IC50 (Calcitonin receptor [4]): > 5000 nM
SMILES: CC[C@H](C)[C@H](NC(=O)[C@H](C)NC(=O)[C@@H](NC(=O)[C@H](CCC(N)=O)NC(=O)[C@@H]1CCCN1C(=O)[C@H](Cc1ccccc1)NC(=O)[C@@H](NC(=O)[C@H](Cc1c[nH]cn1)NC(=O)[C@H](CCCCN)NC(=O)[C@@H]1CCCN1C(=O)[C@H](CC(N)=O)NC(=O)[C@H](Cc1ccccc1)NC(=O)[C@H](CC(=O)O)NC(=O)[C@H](CCC(N)=O)NC(=O)[C@@H](NC(=O)[C@H](Cc1ccc(O)cc1)NC(=O)[C@@H](NC(=O)CNC(=O)[C@H](CC(C)C)NC(=O)[C@H](CCSC)NC(=O)[C@@H]1CSSC[C@H](N)C(=O)NCC(=O)N[C@@H](CC(N)=O)C(=O)N[C@@H](CC(C)C)C(=O)N[C@@H](CO)C(=O)N[C@@H]([C@@H](C)O)C(=O)N1)[C@@H](C)O)[C@@H](C)O)[C@@H](C)O)[C@@H](C)O)C(=O)NCC(=O)N[C@H](C(=O)NCC(=O)N[C@@H](C)C(=O)N1CCC[C@H]1C(N)=O)C(C)C (H-CGNLSTCMLGTYTQDFNPKHTFPQTAIGVGAP-NH2; disulfide 1-7)

Ki (Calcitonin receptor [3]): 0.56 nM
IC50 (Calcitonin receptor [4]): 5.39 nM
SMILES: CCCC[C@H](NC(=O)[C@H](CS)NC(=O)[C@@H](NC(=O)[C@H](CO)NC(=O)[C@H](CC(C)C)NC(=O)[C@H](CC(N)=O)NC(=O)CNC(=O)[C@@H](N)CS)[C@@H](C)O)C(=O)N[C@@H](CC(C)C)C(=O)NCC(=O)N[C@H](C(=O)N[C@@H](Cc1ccccc1)C(=O)N[C@H](C(=O)N[C@@H](CCC(N)=O)C(=O)N[C@@H](CC(=O)O)C(=O)N[C@@H](Cc1ccccc1)C(=O)N[C@H]1CC(=O)NCCC[C@@H](C(=O)N[C@@H](Cc2ccc(O)cc2)C(=O)N2CCC[C@H]2C(=O)N[C@@H](CCC(N)=O)C(=O)N[C@H](C(=O)N[C@@H](C)C(=O)N[C@H](C(=O)NCC(=O)N[C@H](C(=O)NCC(=O)N[C@@H](C)C(=O)N2CCC[C@H]2C(N)=O)C(C)C)[C@@H](C)CC)[C@@H](C)O)NC(=O)[C@H](Cc2c[nH]cn2)NC(=O)[C@H](Cc2ccccc2)NC(=O)[C@H](CCCCN)NC1=O)[C@@H](C)O)[C@@H](C)O (H-CGNLSTC[Nle]LGTFTQDFDKFH[Orn]YPQTAIGVGAP-NH2; lactam 17-21)

Ki (Calcitonin receptor [3]): 195 nM
IC50 (Calcitonin receptor [4]): 60 nM
SMILES: CC[C@H](C)[C@H](NC(=O)[C@H](C)NC(=O)[C@@H](NC(=O)[C@H](CCC(N)=O)NC(=O)[C@@H]1CCCN1C(=O)[C@H](Cc1ccccc1)NC(=O)[C@@H]1CCCCNC(=O)C[C@H](NC(=O)[C@H](Cc2ccccc2)NC(=O)[C@H](CC(=O)O)NC(=O)[C@H](CCC(N)=O)NC(=O)[C@@H](NC(=O)[C@H](Cc2ccc(O)cc2)NC(=O)[C@@H](NC(=O)CNC(=O)[C@H](CC(C)C)NC(=O)[C@H](CCSC)NC(=O)[C@@H]2CSSC[C@H](N)C(=O)NCC(=O)N[C@@H](CC(N)=O)C(=O)N[C@@H](CC(C)C)C(=O)N[C@@H](CO)C(=O)N[C@@H]([C@@H](C)O)C(=O)N2)[C@@H](C)O)[C@@H](C)O)C(=O)N[C@@H](CCCCN)C(=O)N[C@@H](Cc2ccccc2)C(=O)N[C@@H](Cc2cnc[nH]2)C(=O)N1)[C@@H](C)O)C(=O)NCC(=O)N[C@H](C(=O)NCC(=O)N[C@@H](C)C(=O)N1CCC[C@H]1C(N)=O)C(C)C (H-CGNLSTCMLGTYTQDFDKFHKFPQTAIGVGAP-NH2; disulfide 1-7; lactam 17-21)

Ki (Calcitonin receptor [3]): > 2500 nM
IC50 (Calcitonin receptor [4]): > 5000 nM
SMILES: CC[C@H](C)[C@H](NC(=O)[C@H](C)NC(=O)[C@@H](NC(=O)[C@H](CCC(N)=O)NC(=O)[C@@H]1CCCN1C(=O)[C@H](Cc1ccccc1)NC(=O)[C@@H](NC(=O)[C@H](Cc1cnc[nH]1)NC(=O)CNC(=O)[C@@H]1CCCN1C(=O)[C@H](CC(N)=O)NC(=O)[C@H](Cc1ccccc1)NC(=O)[C@H](CC(=O)O)NC(=O)[C@H](CCC(N)=O)NC(=O)[C@@H](NC(=O)[C@H](Cc1ccc(O)cc1)NC(=O)[C@@H](NC(=O)CNC(=O)[C@H](CC(C)C)NC(=O)[C@H](CCSC)NC(=O)[C@@H]1CSSC[C@H](N)C(=O)NCC(=O)N[C@@H](CC(N)=O)C(=O)N[C@@H](CC(C)C)C(=O)N[C@@H](CO)C(=O)N[C@@H]([C@@H](C)O)C(=O)N1)[C@@H](C)O)[C@@H](C)O)[C@@H](C)O)[C@@H](C)O)C(=O)NCC(=O)N[C@H](C(=O)NCC(=O)N[C@@H](C)C(=O)N1CCC[C@H]1C(N)=O)C(C)C (H-CGNLSTCMLGTYTQDFNPGHTFPQTAIGVGAP-NH2; disulfide 1-7)
